In ChEMBL document CHEMBL1143889, “N-Phenyl and N-phenylalkyl-maleimides acting against Candida spp.: time-to-kill, stability, interaction with maleamic acids” (2008):
≈ marks a conversion by molar mass, not a printed value. Values belong to the compound of their own block, whether it stands above or below them. Calls of active or inactive are those of the source. No cut-off for these calls is given here.

How the values were obtained:
[1] = tested on: Candida tropicalis; experiment: Antifungal activity against Candida tropicalis C 137-1997 after 48 hrs by CLSI M27-A2 method; type: functional
How it was run: (§1)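 Broth microdilution per CLSI M27-A2 in RPMI-1640, with twofold dilutions giving final 250–0.98 µg/mL. The inoculum was modified to 1–5 × 10⁴ CFU/mL instead of 1–5 × 10³, with ketoconazole and amphotericin B as positive controls. MIC was the lowest concentration giving total growth inhibition, read visually. Strains were grown on Sabouraud-chloramphenicol agar for 24 h at 37 °C.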

[2] = tested on: Candida albicans; experiment: Antifungal activity against Candida albicans C 127-2000 after 48 hrs by CLSI M27-A2 method; type: functional; how it was run: as §1
[3] = tested on: Pichia kudriavzevii; experiment: Antifungal activity against Candida krusei C 117-2000 after 48 hrs by CLSI M27-A2 method; type: functional; how it was run: as §1
[4] = tested on: Nakaseomyces glabratus; experiment: Antifungal activity against Candida glabrata C 115-2000 after 48 hrs by CLSI M27-A2 method; type: functional; how it was run: as §1
[5] = tested on: Candida albicans; experiment: Antifungal activity against Candida albicans C 125-2000 after 48 hrs by CLSI M27-A2 method; type: functional; how it was run: as §1
[6] = tested on: Candida albicans; experiment: Antifungal activity against Candida albicans C 128-2000 after 48 hrs by CLSI M27-A2 method; type: functional; how it was run: as §1
[7] = tested on: Candida albicans; experiment: Antifungal activity against Candida albicans C 126-2000 after 48 hrs by CLSI M27-A2 method; type: functional; how it was run: as §1
[8] = tested on: Candida parapsilosis; experiment: Antifungal activity against Candida parapsilosis C 124-2000 after 48 hrs by CLSI M27-A2 method; type: functional; details: Lodderomyces parapsilosis; how it was run: as §1
[9] = tested on: Clavispora lusitaniae; experiment: Antifungal activity against Candida lusitaniae C 131-2000 after 48 hrs by CLSI M27-A2 method; type: functional; how it was run: as §1
[10] = tested on: Candida albicans; experiment: Antifungal activity against Candida albicans C 129-2000 after 48 hrs by CLSI M27-A2 method; type: functional; how it was run: as §1
[11] = tested on: Torulaspora delbrueckii; experiment: Antifungal activity against Candida coliculosa C 122-2000 after 48 hrs by CLSI M27-A2 method; type: functional; how it was run: as §1
[12] = tested on: Kluyveromyces marxianus; experiment: Antifungal activity against Candida kefyr C 123-2000 after 48 hrs by CLSI M27-A2 method; type: functional; how it was run: as §1
[13] = tested on: Candida albicans; experiment: Antifungal activity against Candida albicans ATCC 10231 after 48 hrs by CLSI M27-A2 method; type: functional; details: ATCC 10231, 48 h; how it was run: as §1
[14] = tested on: Candida albicans; experiment: Antifungal activity against Candida albicans C 130-2000 after 48 hrs by CLSI M27-A2 method; type: functional; how it was run: as §1
[15] = tested on: Candida albicans; experiment: Antifungal activity against Candida albicans ATCC 10231 pre-incubated for 2 days analysed after 24 hrs by CLSI M27-A2 method; type: functional
How it was run: (§2)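 Twofold maleimide dilutions (1000–0.98 µg/mL) in complete M27-A2 medium without inoculum were held at 37 °C, with one plate row filled on each of 7 consecutive days to give 0–7 days of pre-incubation. All wells were then inoculated with C. albicans ATCC 10231 at 1–5 × 10⁴ CFU/mL and incubated for 24 h at 37 °C. MIC was read per row, in duplicate.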

[16] = tested on: Candida albicans; experiment: Antifungal activity against Candida albicans ATCC 10231 pre-incubated for 6 days analysed after 24 hrs by CLSI M27-A2 method; type: functional; how it was run: as §2
[17] = tested on: Candida albicans; experiment: Antifungal activity against Candida albicans ATCC 10231 within 90 mins by time-to-kill study; type: functional, organism-based
How it was run: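 C. albicans ATCC 10231 (2–2.5 × 10⁴ CFU/mL) in 5 mL RPMI-1640 was exposed to 1× MFC of compound at 37 °C with agitation. 10 µL samples taken at 0, 30, 60, 90 and 120 min, and at 4, 8, 12 and 24 h, were plated on drug-free SDA and colonies counted after 24–48 h at 37 °C. Run in duplicate.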

[18] = tested on: Candida albicans; experiment: Antifungal activity against Candida albicans ATCC 10231 after 24 hrs by CLSI M27-A2 method; type: functional; details: ATCC 10231, 24 h; how it was run: as §1
[19] = tested on: Candida albicans; experiment: Antifungal activity against Candida albicans ATCC 10231 pre-incubated for 4 days analysed after 24 hrs by CLSI M27-A2 method; type: functional; how it was run: as §2
[20] = tested on: Candida albicans; experiment: Antifungal activity against Candida albicans ATCC 10231 pre-incubated for 5 days analysed after 24 hrs by CLSI M27-A2 method; type: functional; how it was run: as §2
[21] = tested on: Candida albicans; experiment: Antifungal activity against Candida albicans ATCC 10231 pre-incubated for 1 day analysed after 24 hrs by CLSI M27-A2 method; type: functional; how it was run: as §2
[22] = tested on: Candida albicans; experiment: Antifungal activity against Candida albicans ATCC 10231 pre-incubated for 3 days analysed after 24 hrs by CLSI M27-A2 method; type: functional; how it was run: as §2
[23] = tested on: Candida albicans; experiment: Antifungal activity against Candida albicans ATCC 10231 preincubated for 7 days analysed after 24 hrs by CLSI M27-A2 method; type: functional; how it was run: as §2

MIC [1]: > 250 µg/mL
MIC [2]: > 250 µg/mL
MIC [3]: > 250 µg/mL
MIC [4]: > 250 µg/mL
MIC [5]: > 250 µg/mL
MIC [6]: > 250 µg/mL
MIC [7]: > 250 µg/mL
MIC [8]: > 250 µg/mL
MIC [9]: > 250 µg/mL
MIC [10]: > 250 µg/mL
MIC [11]: > 250 µg/mL
MIC [12]: > 250 µg/mL
MIC [13]: > 250 µg/mL
MIC [14]: > 250 µg/mL
SMILES: O=C(O)/C=C\C(=O)NCCc1ccccc1

MIC [1]: 15.8 µg/mL (≈ 78.3 µM)
MIC [15]: 7.8 µg/mL (≈ 38.8 µM)
MIC [16]: 250 µg/mL (≈ 1240 µM)
MIC [2]: 1.95 µg/mL (≈ 9.69 µM)
MIC [3]: 3.9 µg/mL (≈ 19.4 µM)
MIC [18]: 3.9 µg/mL (≈ 19.4 µM)
MIC [4]: 1.95 µg/mL (≈ 9.69 µM)
MIC [19]: 31.2 µg/mL (≈ 155 µM)
MIC [20]: 125 µg/mL (≈ 621 µM)
MIC [5]: 1.95 µg/mL (≈ 9.69 µM)
MIC [6]: 3.9 µg/mL (≈ 19.4 µM)
MIC [7]: 3.9 µg/mL (≈ 19.4 µM)
MIC [8]: 3.9 µg/mL (≈ 19.4 µM)
MIC [9]: 3.9 µg/mL (≈ 19.4 µM)
MIC [10]: 1.95 µg/mL (≈ 9.69 µM)
MIC [11]: 1.95 µg/mL (≈ 9.69 µM)
MIC [12]: 3.9 µg/mL (≈ 19.4 µM)
MIC [21]: 3.9 µg/mL (≈ 19.4 µM)
MIC [13]: 3.9 µg/mL (≈ 19.4 µM)
MIC [22]: 7.8 µg/mL (≈ 38.8 µM)
MIC [23]: 500 µg/mL (≈ 2480 µM)
MIC [14]: 1.95 µg/mL (≈ 9.69 µM)
SMILES: O=C1C=CC(=O)N1CCc1ccccc1
MFC [1]: 32.2 µg/mL (≈ 160 µM)
MFC [2]: 3.9 µg/mL (≈ 19.4 µM)
MFC [3]: 7.8 µg/mL (≈ 38.8 µM)
Activity [17]: Active
MFC [4]: 3.9 µg/mL (≈ 19.4 µM)
MFC [5]: 1.95 µg/mL (≈ 9.69 µM)
MFC [6]: 7.81 µg/mL (≈ 38.8 µM)
MFC [7]: 7.81 µg/mL (≈ 38.8 µM)
MFC [8]: 3.9 µg/mL (≈ 19.4 µM)
MFC [9]: 7.8 µg/mL (≈ 38.8 µM)
MFC [10]: 1.95 µg/mL (≈ 9.69 µM)
MFC [11]: 7.81 µg/mL (≈ 38.8 µM)
MFC [12]: 3.9 µg/mL (≈ 19.4 µM)
MFC [13]: 7.8 µg/mL (≈ 38.8 µM)
MFC [14]: 1.95 µg/mL (≈ 9.69 µM)

MIC [1]: > 250 µg/mL
MIC [2]: > 250 µg/mL
MIC [3]: > 250 µg/mL
MIC [4]: > 250 µg/mL
MIC [5]: > 250 µg/mL
MIC [6]: > 250 µg/mL
MIC [7]: > 250 µg/mL
MIC [8]: > 250 µg/mL
MIC [9]: > 250 µg/mL
MIC [10]: > 250 µg/mL
MIC [11]: > 250 µg/mL
MIC [12]: > 250 µg/mL
MIC [13]: > 250 µg/mL
MIC [14]: > 250 µg/mL
SMILES: O=C(O)/C=C\C(=O)NCc1ccccc1
